# Activity calls are given as the source filed them. The rule behind the calls is not given here.
# Tests used:
# Melanocortin receptor 4 [1] = target: T1, Melanocortin receptor 4 (Homo sapiens, UniProt P32245); experiment: Agonist activity at of human MC4R expressed in HEK293 cells assessed as cAMP level at 10^-7 to 10^-12 M after 15 mins by chemiluminescent assay relative to 5% forskolin response; assay type: functional, cell-based
# In short: (§1)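 Same cAMP immunoassay in HEK293/hMC4R cells (1mM IBMX, 15 min ligand at 37°C, basal subtracted). For each ligand, the concentration giving cAMP at 5%, 10% or 25% of the 10 μM forskolin maximum was found. Receptor occupancy there was computed as [RL] = Bmax × [L]/([L] + Kd), with Kd from the Eu-NDP-α-MSH competition binding assays.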
# Melanocortin receptor 4 [2] = target: T1, Melanocortin receptor 4; experiment: Agonist activity at human MC4R expressed in HEK293 cells assessed as increase in cAMP production at 10^-7 to 10^-12 M after 15 mins by chemiluminescent assay; assay type: functional, cell-based
# In short: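 HEK293/hMC4R cells in DMEM with 10% SCS, seeded 3 days ahead. Cells pre-incubated 10 min at 37°C with 1mM IBMX, then 8 ligand concentrations given for 15 min at 37°C. Lysed 25 min at 37°C. cAMP measured by competitive chemiluminescent immunoassay (AP conjugate, anti-cAMP antibody) against a same-run standard curve, basal subtracted. Triplicate wells, 3 experiments.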
# Melanocortin receptor 4 [3] = target: T1, Melanocortin receptor 4; experiment: Agonist activity at of human MC4R expressed in HEK293 cells assessed as cAMP level at 10^-7 to 10^-12 M after 15 mins by chemiluminescent assay relative to 10% forskolin response; assay type: functional, cell-based; in short: as §1
# Melanocortin receptor 4 [4] = target: T1, Melanocortin receptor 4; experiment: Displacement of Eu-NDP-alpha-MSH from human MC4R expressed in HEK293 cells after 2 hrs by time resolved fluorescence assay; assay type: cell-based
# T1 sequence (P32245 whole entry): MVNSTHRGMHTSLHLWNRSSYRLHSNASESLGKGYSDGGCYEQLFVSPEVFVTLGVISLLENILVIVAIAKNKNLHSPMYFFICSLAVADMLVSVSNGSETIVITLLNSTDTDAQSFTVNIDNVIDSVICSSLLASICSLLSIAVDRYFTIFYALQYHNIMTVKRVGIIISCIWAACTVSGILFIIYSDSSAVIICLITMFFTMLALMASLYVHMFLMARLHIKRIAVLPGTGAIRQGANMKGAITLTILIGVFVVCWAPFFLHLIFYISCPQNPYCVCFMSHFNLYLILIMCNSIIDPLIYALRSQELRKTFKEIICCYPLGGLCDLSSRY
SMILES,Activity (Melanocortin receptor 4 [1]) [pmol],Activity (Melanocortin receptor 4 [2]),Activity (Melanocortin receptor 4 [3]) [pmol],IC50 (Melanocortin receptor 4 [4]) [µM]
C#CCCCC(=O)N[C@@H](Cc1cnc[nH]1)C(=O)N[C@H](Cc1ccccc1)C(=O)N[C@@H](CCCNC(=N)N)C(=O)N[C@@H](Cc1c[nH]c2ccccc12)C(=O)Nc1cn(CC(=O)NCCCC(CCCNC(=O)Cn2cc(NC(=O)[C@H](Cc3c[nH]c4ccccc34)NC(=O)[C@H](CCCNC(=N)N)NC(=O)[C@@H](Cc3ccccc3)NC(=O)[C@H](Cc3cnc[nH]3)NC(=O)CCC#C)nn2)(NC(=O)CNC(=O)Cn2cc(NC(=O)[C@H](Cc3c[nH]c4ccccc34)NC(=O)[C@H](CCCNC(=N)N)NC(=O)[C@@H](Cc3ccccc3)NC(=O)[C@H](Cc3cnc[nH]3)NC(=O)CCC#C)nn2)C(=O)NCCC(N)=O)nn1 (some centres not stated),14000,Active,75000,
C#CCCCC(=O)N[C@@H](Cc1cnc[nH]1)C(=O)N[C@H](Cc1ccccc1)C(=O)N[C@@H](CCCNC(=N)N)C(=O)N[C@@H](Cc1c[nH]c2ccccc12)C(=O)Nc1cn(CC(=O)NCCCC(CCCNC(=O)Cn2cc(NC(=O)[C@H](Cc3c[nH]c4ccccc34)NC(=O)[C@H](CCCNC(=N)N)NC(=O)[C@@H](Cc3ccccc3)NC(=O)[C@H](Cc3cnc[nH]3)NC(=O)CCC#C)nn2)(NC(=O)CNC(C)=O)C(=O)NCCC(N)=O)nn1 (some centres not stated),12000,Active,45000,0.31

# — ChEMBL document CHEMBL1833902, “Design, synthesis, and biological studies of efficient multivalent melanotropin ligands: tools toward melanoma diagnosis and treatment” (J Med Chem, 2011)
